Assay [1] is described as follows: Displacement of (-)-[3H]DTG from sigma 2 receptor in rat liver membranes after 120 mins. The assay is classed as cell membranes, Membrane.
Assay [2] has as its target T1, Vesicular acetylcholine transporter (Rattus norvegicus, UniProt Q62666).
T1 sequence (Q62666 whole entry): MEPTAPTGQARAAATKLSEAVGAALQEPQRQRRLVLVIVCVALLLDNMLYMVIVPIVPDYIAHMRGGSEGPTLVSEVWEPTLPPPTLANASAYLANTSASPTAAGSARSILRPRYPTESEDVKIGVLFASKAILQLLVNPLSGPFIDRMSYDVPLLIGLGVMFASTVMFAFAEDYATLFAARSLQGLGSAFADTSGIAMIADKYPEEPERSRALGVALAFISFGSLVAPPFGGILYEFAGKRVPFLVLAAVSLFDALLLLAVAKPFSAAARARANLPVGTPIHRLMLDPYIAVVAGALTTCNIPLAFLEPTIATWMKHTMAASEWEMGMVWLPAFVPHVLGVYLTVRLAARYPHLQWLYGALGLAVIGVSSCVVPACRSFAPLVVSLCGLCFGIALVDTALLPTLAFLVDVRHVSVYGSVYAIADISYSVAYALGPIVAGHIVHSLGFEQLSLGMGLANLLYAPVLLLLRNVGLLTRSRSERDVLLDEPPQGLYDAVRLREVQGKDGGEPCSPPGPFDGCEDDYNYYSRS
The assay is described as follows: Displacement of (-)-[3H]vesamicol from rat VAChT expressed in rat PC12 cells after 60 mins. The assay is classed as cell-based, PC-12. A digest of the protocol:
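Displacement of (−)-[3H]vesamicol was run on homogenates of PC12 cells stably transfected with rat VAChT. (−)-Vesamicol in excess defined non-specific binding, and bound ligand was collected by filtration on a cell harvester. Triplicates, at least three times; IC50 by computational non-linear regression.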

Assay [3] is filed under the species Rattus norvegicus. The assay is described as follows: Selectivity ratio of Ki for sigma 1 receptor in rat cortical membranes to Ki for rat VAChT. Particulars: Membrane. The assay is classed as cell membranes.
Assay [4] addresses Sigma non-opioid intracellular receptor 1 (Rattus norvegicus, UniProt Q9R0C9). The assay is described as follows: Displacement of (-)-[3H]pentazocine from sigma 1 receptor in rat cortical membranes after 120 mins. The class given is cell membranes, Membrane. The essentials:
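Radioligand displacement on rat cortical membrane homogenates with (−)-[3H]pentazocine (1070 GBq/mmol), in 50 mM TRIS–HCl pH 7.4 at room temperature. Each assay was run in triplicate at least three times, and IC50 was estimated by non-linear regression.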

Chain of Sigma non-opioid intracellular receptor 1 (Q9R0C9 whole entry): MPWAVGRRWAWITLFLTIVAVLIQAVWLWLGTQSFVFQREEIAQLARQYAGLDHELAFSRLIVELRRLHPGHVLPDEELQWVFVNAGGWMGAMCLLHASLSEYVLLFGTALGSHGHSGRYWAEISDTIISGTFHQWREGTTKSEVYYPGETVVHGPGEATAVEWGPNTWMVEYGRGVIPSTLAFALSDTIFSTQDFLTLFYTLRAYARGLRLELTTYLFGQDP

On to `O[C@H]1Cc2cccc(F)c2C[C@@H]1N1CCC(c2ccccc2)CC1`, for which the Ki – broadly, a measure of affinity in units of concentration, obtained from inhibition or displacement – is 526 nM in assay [1], 6.95 nM in assay [2] and 38.1 nM in assay [4]. In assay [3], the Ratio Ki came out at 5.48.
As to `O[C@H]1Cc2cccc(OCCF)c2C[C@@H]1N1CCC(c2ccccc2)CC1`, the results for the Ki in assay [2] and in assay [4] were 56.9 nM and 269 nM, respectively. The Ratio Ki in assay [3] is 4.7.
On to `O[C@@H]1Cc2cccc(F)c2C[C@H]1N1CCC(c2ccccc2)CC1`, for which the Ki in assay [1] is 252 nM; in assay [2], 3.68 nM; in assay [4], 3.57 nM. Also, in assay [3], the Ratio Ki was determined as 0.97.
Take `O[C@@H]1Cc2cccc(I)c2C[C@H]1N1CCC(c2ccccc2)CC1` (racemic): the results for the Ki in assay [2] and in assay [4] were 15.8 nM and 266 nM, respectively. Moreover, the Ratio Ki in assay [3] is 17.
Consider `O[C@@H]1Cc2cccc(OCCF)c2C[C@H]1N1CCC(c2ccccc2)CC1`, for which the Ki was found to be 19.6 nM in assay [2] and 209 nM in assay [4]. Also, the Ratio Ki in assay [3] came out at 10.7.
In the case of `Nc1cccc2c1CC(N1CCC(c3ccccc3)CC1)C(O)C2` (racemic), the Ki in assay [2] stood at 40.6 nM; in assay [4] it was 652 nM. In assay [3], the Ratio Ki stood at 16.
As for `OC1Cc2cccc(F)c2CC1N1CCC(c2ccccc2)CC1` (racemic), the Ki in assay [1] was 229 nM; in assay [2], 10.9 nM; in assay [4], 13.2 nM. Moreover, the Ratio Ki in assay [3] was 1.21.

For the origin of these results see ChEMBL document CHEMBL1268949, “3D QSAR study, synthesis, and in vitro evaluation of (+)-5-FBVM as potential PET radioligand for the vesicular acetylcholine transporter (VAChT)” (Bioorg Med Chem, 2010).
